Consider seven molecules from publication PMC3841656 (Pharmaceutical Research, 2013).

What all share (assay type): physicochemical
The nature of data set [1]: Equilibrium solubility in soybean oil. The note with it: 37°C, HPLC. The procedure, abridged:
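The drug was added in excess to triplicate sealed glass vials of soybean oil (2 g, later 1 g), vortexed and incubated at 37°C. Samples were taken at 24, 48 and 72 h or longer after centrifugation at 37°C, 2,800 g for 30 min. Supernatant (20–30 mg) was diluted in 66% v/v chloroform/methanol and quantified by C18 RP-HPLC-UV against a standard curve. Equilibrium was taken when consecutive 24-h points differed <10%; mean ± SD, n ≥ 3.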

Data set [2] can be described thus: Equilibrium solubility in PEG400, ambient conditions. The note with it: PEG400, 37°C, ambient milieu (0.32% w/w water). The essentials: (§1)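 Excess drug was added to triplicate sealed glass vials of excipient (2 g, later 1 g) and held at 37°C with periodic vortexing. Vials were centrifuged at 37°C, 2,800 g for 30 min and sampled at 24, 48 and 72 h or longer. Supernatant (20–30 mg) was diluted in 7% v/v chloroform/methanol and analysed by C18 RP-HPLC-UV. Equilibrium was taken when consecutive 24-h samples differed <10%; mean ± SD, n ≥ 3.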

The nature of data set [3]: Equilibrium solubility in polysorbate 80. The note with it: polysorbate 80, 37°C, HPLC. The essentials:
as §1

A short description of data set [4]: Solubility in PEG400 under dry conditions. The note with it: two tailed t-test, ambient vs dry.

As for `CC(C)(Oc1ccc(CCNC(=O)c2ccc(Cl)cc2)cc1)C(=O)O` [Bezafibrate], the “equilibrium solubility in SBO” value in data set [1] is listed as “less than the limit of detection”.
With `CCOc1nc2cccc(C(=O)O)c2n1Cc1ccc(-c2ccccc2-c2nnn[nH]2)cc1` [Candesartan], the “equilibrium solubility in SBO” value in data set [1] is given as “less than the limit of detection”. In addition, in data set [2], the “equilibrium solubility in PEG400” value came to 13.8 ± 1.5 mg/g.
For `C#C[C@]1(O)CC[C@H]2[C@@H]3CCc4cc(O)ccc4[C@H]3CC[C@@]21C` [Ethinylestradiol], the “equilibrium solubility in PS80” value in data set [3] is “high solubility”. The “equilibrium solubility in PEG400” value in data set [2] is “high solubility”.
Regarding `COc1ccc(Cl)cc1C(=O)NCCc1ccc(S(=O)(=O)NC(=O)NC2CCCCC2)cc1` [Glibenclamide], the “equilibrium solubility in SBO” value in data set [1] was “less than the limit of detection”.
`COc1ccc2c(c1)c(CC(=O)O)c(C)n2C(=O)c1ccc(Cl)cc1` [Indomethacin]: in data set [4], the “difference in PEG400 solubility between ambient and dry conditions” value is “no significant difference”.
On to `N[C@@H](Cc1cc(I)c(Oc2cc(I)c(O)c(I)c2)c(I)c1)C(=O)O` [Levothyroxine], for which the “equilibrium solubility in SBO” value in data set [1] is given as “less than the limit of detection”.
As for `CC(C)(C)NC(=O)[C@@H]1C[C@@H]2CCCC[C@@H]2CN1C[C@@H](O)[C@H](Cc1ccccc1)NC(=O)[C@H](CC(N)=O)NC(=O)c1ccc2ccccc2n1` [Saquinavir], the “equilibrium solubility in PEG400” value in data set [2] is “high solubility”.
